Assay results from article PMC3349182 (British Journal of Cancer, 2012).
“Also recorded” adds a separate entry of the source.

Assays:
[1] = test system: patients with advanced, refractory solid tumours; assay: Phase I dose escalation: toxicity; assay type: in vivo, human; conditions: treatment-related
Summary of the method: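 Oral dosing was once daily in 28-day cycles, escalating by an accelerated design from 0.2 mg/day. Toxicity was graded by NCI CTC v3.0. During cycle 1, patients had weekly examination, blood pressure, full blood count, biochemistry and urinalysis, plus ECGs on days 1 and 8. DLT covered drug-related toxicity in cycle 1: grade ⩾3 toxicity, repeated grade 2 toxicity needing dose reduction, or <75% of planned dose given. The MTD was the highest dose with ≤1/6 patients having a DLT, and 12 more patients were treated at the MTD.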

[2] = Plasma pharmacokinetics of E7080; assay type: in vivo, human
Summary of the method: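 Patients took oral drug once daily after an overnight fast. Blood and urine were sampled after a single dose and after multiple dosing. Drug concentrations were measured by LC-MS/MS. tmax, Cmax, AUC0-24, AUC0-∞, AUC0-τ, t½, CL/F and V/F were calculated. Terminal-phase parameters were omitted where too few terminal data points were available.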

COc1cc2nccc(Oc3ccc(NC(=O)NC4CC4)c(Cl)c3)c2cc1C(N)=O [E7080]
Constipation (all grades), n patients ([1]; 0.2–6.4 mg (n=21)): 2
Diarrhoea (all grades), n patients ([1]; 0.2–6.4 mg (n=21)): 4
Dry skin (all grades), % of patients ([1]; 0.2–6.4 mg (n=21)): 5%
Dry skin (all grades), n patients ([1]; 0.2–6.4 mg (n=21)): 1
Dysphonia (all grades), % of patients ([1]; 0.2–6.4 mg (n=21)): 0%
Dysphonia (all grades), n patients ([1]; 0.2–6.4 mg (n=21)): 0
Fatigue (all grades), % of patients ([1]; 0.2–6.4 mg (n=21)): 10%
Fatigue (all grades), n patients ([1]; 0.2–6.4 mg (n=21)): 2
Headache (all grades), % of patients ([1]; 0.2–6.4 mg (n=21)): 0%
Headache (all grades), n patients ([1]; 0.2–6.4 mg (n=21)): 0
Hypertension (all grades), % of patients ([1]; 0.2–6.4 mg (n=21)): 10%
Hypertension (all grades), n patients ([1]; 0.2–6.4 mg (n=21)): 2
Hypertension Grade 1, % of patients ([1]; 0.2–6.4 mg (n=21)): 5%
Hypertension Grade 1, n patients ([1]; 0.2–6.4 mg (n=21)): 1
Hypertension Grade 2, % of patients ([1]; 0.2–6.4 mg (n=21)): 0%
Hypertension Grade 2, n patients ([1]; 0.2–6.4 mg (n=21)): 0
Hypertension Grade 3, % of patients ([1]; 0.2–6.4 mg (n=21)): 5%
Hypertension Grade 3, n patients ([1]; 0.2–6.4 mg (n=21)): 1
Lethargy (all grades), % of patients ([1]; 0.2–6.4 mg (n=21)): 14%
Lethargy (all grades), n patients ([1]; 0.2–6.4 mg (n=21)): 3
Nausea (all grades), % of patients ([1]; 0.2–6.4 mg (n=21)): 38%
Nausea (all grades), n patients ([1]; 0.2–6.4 mg (n=21)): 8
Proteinuria (all grades), % of patients ([1]; 0.2–6.4 mg (n=21)): 14%
Proteinuria (all grades), n patients ([1]; 0.2–6.4 mg (n=21)): 3
Proteinuria Grade 1, % of patients ([1]; 0.2–6.4 mg (n=21)): 0%
Proteinuria Grade 1, n patients ([1]; 0.2–6.4 mg (n=21)): 0
Proteinuria Grade 2, % of patients ([1]; 0.2–6.4 mg (n=21)): 14%
Proteinuria Grade 2, n patients ([1]; 0.2–6.4 mg (n=21)): 3
Proteinuria Grade 3, % of patients ([1]; 0.2–6.4 mg (n=21)): 0%
Proteinuria Grade 3, n patients ([1]; 0.2–6.4 mg (n=21)): 0
Stomatitis (all grades), % of patients ([1]; 0.2–6.4 mg (n=21)): 5%
Stomatitis (all grades), n patients ([1]; 0.2–6.4 mg (n=21)): 1
Vomiting (all grades), n patients ([1]; 0.2–6.4 mg (n=21)): 7
Abdominal pain (all grades), % of patients ([1]; 12–20 mg (n=30)): 7%
Abdominal pain (all grades), n patients ([1]; 12–20 mg (n=30)): 2
Anorexia (all grades), % of patients ([1]; 12–20 mg (n=30)): 17%
Anorexia (all grades), n patients ([1]; 12–20 mg (n=30)): 5
Constipation (all grades), % of patients ([1]; 12–20 mg (n=30)): 10%
Constipation (all grades), n patients ([1]; 12–20 mg (n=30)): 3
Diarrhoea (all grades), n patients ([1]; 12–20 mg (n=30)): 8
Dry skin (all grades), % of patients ([1]; 12–20 mg (n=30)): 10%
Dry skin (all grades), n patients ([1]; 12–20 mg (n=30)): 3
Dysphonia (all grades), % of patients ([1]; 12–20 mg (n=30)): 13%
Dysphonia (all grades), n patients ([1]; 12–20 mg (n=30)): 4
Fatigue (all grades), % of patients ([1]; 12–20 mg (n=30)): 23%
Fatigue (all grades), n patients ([1]; 12–20 mg (n=30)): 7
Headache (all grades), % of patients ([1]; 12–20 mg (n=30)): 7%
Headache (all grades), n patients ([1]; 12–20 mg (n=30)): 2
Hypertension (all grades), % of patients ([1]; 12–20 mg (n=30)): 40%
Hypertension (all grades), n patients ([1]; 12–20 mg (n=30)): 12
Hypertension Grade 1, % of patients ([1]; 12–20 mg (n=30)): 7%
Hypertension Grade 1, n patients ([1]; 12–20 mg (n=30)): 2
Hypertension Grade 2, % of patients ([1]; 12–20 mg (n=30)): 23%
Hypertension Grade 2, n patients ([1]; 12–20 mg (n=30)): 7
Hypertension Grade 3, % of patients ([1]; 12–20 mg (n=30)): 10%
Hypertension Grade 3, n patients ([1]; 12–20 mg (n=30)): 3
Lethargy (all grades), % of patients ([1]; 12–20 mg (n=30)): 17%
Lethargy (all grades), n patients ([1]; 12–20 mg (n=30)): 5
Nausea (all grades), % of patients ([1]; 12–20 mg (n=30)): 17%
Nausea (all grades), n patients ([1]; 12–20 mg (n=30)): 5
Proteinuria (all grades), n patients ([1]; 12–20 mg (n=30)): 8
Proteinuria Grade 1, % of patients ([1]; 12–20 mg (n=30)): 0%
Proteinuria Grade 1, n patients ([1]; 12–20 mg (n=30)): 0
Proteinuria Grade 2, % of patients ([1]; 12–20 mg (n=30)): 20%
Proteinuria Grade 3, % of patients ([1]; 12–20 mg (n=30)): 7%
Proteinuria Grade 3, n patients ([1]; 12–20 mg (n=30)): 2
Stomatitis (all grades), % of patients ([1]; 12–20 mg (n=30)): 20%
Vomiting (all grades), % of patients ([1]; 12–20 mg (n=30)): 10%
Vomiting (all grades), n patients ([1]; 12–20 mg (n=30)): 3
Abdominal pain (all grades), % of patients ([1]; Total (n=82)): 11%
Abdominal pain (all grades), n patients ([1]; Total (n=82)): 9
Anorexia (all grades), % of patients ([1]; Total (n=82)): 17%
Anorexia (all grades), n patients ([1]; Total (n=82)): 14
Constipation (all grades), % of patients ([1]; Total (n=82)): 17%
Constipation (all grades), n patients ([1]; Total (n=82)): 14
Diarrhoea (all grades), n patients ([1]; Total (n=82)): 28
Dry skin (all grades), % of patients ([1]; Total (n=82)): 20%
Dry skin (all grades), n patients ([1]; Total (n=82)): 16
Dysphonia (all grades), % of patients ([1]; Total (n=82)): 22%
Dysphonia (all grades), n patients ([1]; Total (n=82)): 18
Fatigue (all grades), % of patients ([1]; Total (n=82)): 18%
Fatigue (all grades), n patients ([1]; Total (n=82)): 15
Headache (all grades), % of patients ([1]; Total (n=82)): 13%
Headache (all grades), n patients ([1]; Total (n=82)): 11
Hypertension (all grades), % of patients ([1]; Total (n=82)): 40%
Hypertension Grade 1, % of patients ([1]; Total (n=82)): 7%
Hypertension Grade 2, % of patients ([1]; Total (n=82)): 22%
Hypertension Grade 2, n patients ([1]; Total (n=82)): 18
Hypertension Grade 3, % of patients ([1]; Total (n=82)): 11%
Lethargy (all grades), % of patients ([1]; Total (n=82)): 23%
Nausea (all grades), % of patients ([1]; Total (n=82)): 37%
Proteinuria (all grades), % of patients ([1]; Total (n=82)): 26%
Proteinuria (all grades), n patients ([1]; Total (n=82)): 21
Proteinuria Grade 1, % of patients ([1]; Total (n=82)): 0%
Proteinuria Grade 1, n patients ([1]; Total (n=82)): 0
Proteinuria Grade 2, % of patients ([1]; Total (n=82)): 18%
Proteinuria Grade 2, n patients ([1]; Total (n=82)): 15
Proteinuria Grade 3, % of patients ([1]; Total (n=82)): 7%
Stomatitis (all grades), % of patients ([1]; Total (n=82)): 32%
Stomatitis (all grades), n patients ([1]; Total (n=82)): 26
Vomiting (all grades), % of patients ([1]; Total (n=82)): 23%
Dose dependence of exposure and Cmax ([2]; 0.2 to 32 mg): dose-linear kinetics; also recorded: increased linearly with increasing dose
Accumulation after multiple dosing ([2]; after 4 weeks' administration, once daily): no drug accumulation
Time to maximum concentrations ([2]; after a single dose): ≤ 3 h
